# Only some compounds are listed: those with a hit (about 2.2% of all), similar ones and a draw of the others.
# HCT116 PTEN-null = growth suppressors of cells with PTEN tumor suppressor deletion; AID 827; HCT116 PTEN-null viability, CellTiter-Glo, 60 h; active compounds read low; viability, % at 10 µM; 140,000 compounds, 1.2% hits;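 active = viability at or below a set limit, 4 SD under the median of all tested compounds, cut at about 3.7% in these data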;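 also: PTEN knockout HCT116 line with beta catenin targeted HCT116 as companion control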
# bCat KO growth = beta-catenin-lacking colon tumor cell growth suppression. AID 818. viability, % at 10 µM. HCT116 beta-catenin knockout viability, CellTiter-Glo, 60 h; active compounds read low. 140,000 compounds, 1.5% hits;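 active = viability at or under a set limit, the compound median less 4 SD, cut at about 6% in these data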
# Dynein transport = blocks dynein driven cargo transport along microtubules; 3617.4 mouse cells, GR-EGFP nuclear translocation imaging; test concentration mostly 20 µM; stimulated with dexamethasone, 1 µM; active compounds read low; z-score, hits read low; 220,000 compounds, 0.47% hits;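 active = plate z-score of nuclear minus cytoplasmic receptor signal below a set negative limit, without overly bright fluorescence or cell loss, cut at about -3.5 in these data, passing the limit was not always enough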;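 also: z-score of nuclear minus cytoplasmic ring GR-EGFP intensity difference per well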
#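 Buffer or medium: tet-free medium with charcoal-stripped serum / Also added: dexamethasone agonist, 1.0 µM final, for 30 min / Timing: induction 48 h, compound 1 h, agonist 30 min / Measured by: high-content fluorescence imaging after fixation / Read-out: nuclear-to-cytoplasmic GR-EGFP distribution per well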
# Autophagy HCS = modulators of autophagy | MEF GFP-LC3 puncta imaging; test concentration mostly 10 µM | calls only at 10 µM (by protocol) | 190,000 compounds, 0.98% hits | AID 463193;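 active = percentage of spot-positive cells more than 3 SD above its plate mean, without a fluorescence outlier flag or 80% toxicity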
# SDO1 yeast rescue = sdo1-depleted yeast growth rescue; S. cerevisiae sdo1-depleted JHY4D growth rescue, OD600 30 h; active compounds read high; pdr5 snq2 efflux-pump mutant strain; z-score at 10 µM; 140,000 compounds, 0.21% hits; AID 817;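 active = z-score above 3 at both the 24 hr and the 30 hr optical density reads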
# SDO1 rescue DR = SDO1-depleted yeast growth rescue confirmation; shares compounds with SDO1 yeast rescue; S. cerevisiae JHY4D (SDO1-depleted) growth rescue, OD600, 30 h; active compounds read high; efflux-deficient strain, SNQ2 and PDR5 mutated; OD recovery (test concentration not listed); 440 compounds, 44% hits; AID 949;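 active = yeast growth recovered at 30 hours, either rising with dose fitted slope above 0.001 or with average optical density gain above 0.07, some results past the limit were not filed as active; inactive = growth falling with dose or no effect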
# Dynein inh conf = dynein cargo transport inhibition, confirmation; calls only at 20 µM; 1,000 compounds, 69% hits; 3617.4 GR-EGFP nuclear translocation imaging, dexamethasone-induced; shares compounds with Dynein transport;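 active = inhibition of receptor movement into the nucleus at or above a set limit in both runs, with normal cell brightness and cell count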;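 also: dexamethasone at 1 µM final in well for 30 min; nuclear minus cytoplasmic GR-EGFP mean intensity difference in channel 2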
# Hits are given with their value; 0 = inactive; - = no result shown; + = active, no number.
SMILES,HCT116 PTEN-null,bCat KO growth,Dynein transport,Autophagy HCS,SDO1 yeast rescue,SDO1 rescue DR,others
CC(C)CN(CC(C)C)S(=O)(=O)N1CCC(C(=O)NCc2ccco2)CC1,-,-,0,0,-,-,
Cn1cc(Br)c(C(=O)Nc2c(F)c(F)c(F)c(F)c2F)n1,0,0,0,0,0,-,
CCn1cc([N+](=O)[O-])c(C(=O)N2N=C(c3ccc(Cl)c(Cl)c3)CC2c2ccccc2O)n1 (centres undefined),-,-,0,0,-,-,
CN1CCN(C(=O)C2CC(c3c(F)cccc3Cl)=NO2)CC1 (centres undefined),0,0,0,0,0,-,
CC[C@H](C)/C=C(C)/C=C/C(=O)Cc1cc(O)c(C)c(O)c1C=O,-,-,-3.8,-,-,-,Dynein inh conf=+
O=C(CCCCCNC(=O)c1ccccc1Cl)N/N=C/c1ccco1,-,-,0,0,-,-,
O=C(c1ccccc1Cl)N1CCNCC1,0,0,0,0,0,-,
COc1ccc(C)cc1NC(=O)C(NCC1CCCO1)c1ccccc1 (centres undefined),0,0,0,0,0,-,
O=C(NC1=NCCS1)c1sc2cc(F)ccc2c1Cl,0,0,0,0,0,-,
CC1(C)C(=O)OC(c2ccccc2)C2(CCCC2)C1=O (centres undefined),0,0,0,0,3.2,0,
CN1CCN(c2ccc(Cl)cc2NC(=O)c2ccc(S(=O)(=O)N(C)C)cc2)CC1,0,0,0,0,4.3,0,
Cc1ccc(CNC(=O)N[C@@H](Cc2ccccc2)C(=O)O)cc1,0,0,0,0,0,-,
Cc1nnc(SC(C)C)n(N)c1=O,-,-,0,0,-,-,
COc1ccc(OC)c(NC(=S)NCCN2CCOCC2)c1,0,0,0,0,3.9,0,
CCCc1nnc(NC(=O)C(CC)OC(=O)c2cc(C)nc3ccccc23)s1 (centres undefined),0,0,0,0,12,0,
Cc1cc(NC(=O)c2noc3c2CCc2ccccc2-3)n(-c2ccccc2)n1,0,0,0,0,9.6,0.083,
CC(C)CCn1nnnc1C(c1ccc(F)cc1)N1CCC(C(N)=O)CC1 (centres undefined),0,0,0,0,3.5,0,
COc1ccc(CCN2C(=O)c3cccc4cccc(c34)C2=O)cc1OC,0,0,0,0,0,0.094,
Cc1onc(-c2ccccc2)c1NC(=O)N(CCC#N)Cc1cccs1,-,-,0,-,-,-,
Cc1cc(C)nc(SCc2nnc(SCC(=O)Nc3nc(-c4ccccc4)cs3)n2-c2ccccc2)n1,0,0,0,0,0,-,
Nc1nc(CCl)nc(Nc2ccc3ccccc3c2)n1,-,-,-4.3,-,-,-,Dynein inh conf=+
O=C(NCc1ccc(Cl)cc1)C(=O)c1c[nH]c2ccccc12,-,-,0,0,-,-,
CC(=O)N/C(=C\c1ccc(F)cc1)C(=O)OC(C)C,0,0,0,0,3.4,0.098,
CCCCCCCC#Cc1ccccc1/C=N/S(=O)c1ccc(C)cc1 (centres undefined),0,0,0,0,13,0,
CCN(CC)C(=O)CSc1nc(-c2ccccc2)ccc1C#N,-,-,0,0,-,-,
SMILES,HCT116 PTEN-null,bCat KO growth,Dynein transport,Autophagy HCS,SDO1 yeast rescue,SDO1 rescue DR,others
O=C(CCCCCCC(=O)c1ccccc1)c1ccccc1,-,-,0,0,-,-,
O=C1COc2ccc(C(=O)COC(=O)c3ccc4ccccc4n3)cc2N1,0,0,0,0,0,0.099,
COc1cc(/C=C2\COC/C(=C\c3ccc(O)c(OC)c3)C2=O)ccc1O,-,-,-5.7,-,-,-,Dynein inh conf=+
CC(C)C1(C(C)C)OC(=O)c2ccccc21,0,0,0,0,3,0,
COc1ccc(C=C2C(=O)c3ccccc3C2=O)cc1O,-,-,0,0,-,-,
CCOC(=O)c1nnn(-c2nonc2N)c1CN1CCc2ccccc2C1,0,0,0,0,11,0.11,
O=C(NC1CC1)C1=C[C@H](c2ccc(C(F)(F)F)cc2)C[C@H](OCc2ccc(CO)cc2)O1,-,-,0,0,-,-,
CCC(C)(C)NC(=O)/C=C/c1cnc2ccccc2n1,0,0,0,0,0,-,
Cc1ccc(C)c(NC(=O)C2=CCN(S(=O)(=O)c3ccc(F)cc3)CC2)c1,0,0,0,0,0,-,
NNC(=O)c1cc(-c2cccs2)nc2ccccc12,-,-,0,-,-,-,
COc1ccc(/C=N\NC(=O)COc2ccc(Cl)cc2Cl)c(C(=O)O)c1OC,0,0,0,0,0,0,
COc1cc(N2C(=O)C=CC2=O)c(OC)cc1Cl,-,-,-5.1,-,-,-,Dynein inh conf=+
Cc1ccc2c(c1)[nH]c1c(N3CCN(Cc4ccccc4)CC3)ncnc12,0,0,0,0,0,-,
COc1ccc(NC(=O)c2ccc3c(=O)n(Cc4ccco4)c(=S)[nH]c3c2)c(OC)c1,0,0,0,0,0,-,
CCn1nc(C)cc1C(=O)Sc1cccc(Cl)c1,-,-,-3.5,-,-,-,Dynein inh conf=+
CN(C)CCNC(=O)c1coc(=O)c(Br)c1,0,0,0,0,13,0,
Cc1ccc2nc(Cl)c3nnnn3c2c1,-,-,-5.2,0,-,-,Dynein inh conf=+
CCOC(=O)C1CCCN(C(=O)c2ccccc2SCCOC)C1 (centres undefined),0,0,0,0,0,0.081,
C=CCc1cc(/C=N/NC(=O)CSc2nnc(CCCc3ccc(OC)cc3)o2)cc(OC)c1O,0,0,0,0,0,0.087,
O=C(CSc1nccc(=O)[nH]1)N1CCN(c2ccccc2)CC1,-,-,0,0,-,-,
Cc1ccc(S(=O)(=O)N2CC=C(c3ccc(F)cc3)CC2)cc1,0,0,0,0,7.1,0,
N#CCc1c(C#N)c(N)nc(N2CCCC(O)C2)c1C#N (centres undefined),-,-,0,0,-,-,
O=C(CCCOc1ccccc1)N1CCN(c2ccccc2)CC1,0,0,0,0,8.8,0.099,
COc1ccc2nc(SC(C(=O)c3ccccc3)c3ccccc3)nc(C)c2c1 (centres undefined),0,0,0,0,0,0,
CC(=O)C1C(c2ccc(F)cc2)C2C(C)=NN=C2CC1(C)O (centres undefined),0,0,0,0,9.7,0.072,
SMILES,HCT116 PTEN-null,bCat KO growth,Dynein transport,Autophagy HCS,SDO1 yeast rescue,SDO1 rescue DR,others
O=C(/C=C\Nc1ccc(Br)cc1)c1cccnc1,0,0,0,0,0,-,
O=C(CSc1nc(Nc2ccccc2)nc(N2CCOCC2)n1)N1CCCC1,0,0,0,0,4,0,
O=c1cc(CN2CCN(S(=O)(=O)c3ccccc3)CC2)nc2sccn12,-,-,0,0,-,-,
CC1(C)Cc2c(c(N3CCOCC3)nc3sc4c(=O)[nH]cnc4c23)CS1,0,0,0,0,0,-,
C(=N\Nc1nc(Nc2ccccc2)nc(N2CCOCC2)n1)/c1c[nH]c2ccccc12,0,0,0,0,0,-,
CN(Cc1ccc(Cl)s1)C(=O)CCl,-,-,-5.7,0,-,-,Dynein inh conf=+
Cc1nn(Cc2c(Cl)cccc2Cl)c(C)c1NC(=O)c1sc2ccccc2c1Cl,0,0,0,0,0,-,

# Compound activity as filed in PubChem.
